According to publication PMC3031457 (Anti-cancer drugs, 2009):
Where two headings read alike, the source gives them in different places. Marks after values point to notes of the source that are not given here.

Key:
[1] = system: AsPC-1; details: read-out: IC50 (μM) AsPC-1; ref Li et al ([14]); cited from earlier work
[2] = system: MIA PaCa2; details: read-out: IC50 (μM) MIA PaCa2; ref Li et al ([14]); cited from earlier work
[3] = system: BxPC-3; details: read-out: IC50 (μM) BxPC-3; ref Li et al ([14]); cited from earlier work
[4] = system: Panc-1; details: read-out: IC50 (μM) Panc-1; ref Li et al ([14]); cited from earlier work
[5] = system: BxPC-3; test: Cell viability assay; assay type: cell-based, human; details: read-out: IC50 (μM) BxPC-3
Method in brief: (§1)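 Cells were grown in RPMI-1640 with 10% FBS, pyruvate, HEPES, glutamine and antibiotics at 37°C, 5% CO2, and seeded at 6000 cells/well. After 24 h adherence, half the medium was replaced with serially diluted test compound, 5-fluorouracil, or methanol-containing medium. Exposure lasted 72 h. MTT (5 mg/ml solution) was then added for 3 h at 37°C, formazan dissolved in HCl-acidified isopropanol, and absorbance read at 570 nm.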

[6] = system: Panc-1; test: Cell viability assay; assay type: cell-based, human; details: read-out: IC50 (μM) Panc-1
Method in brief: as §1

[7] = system: AsPC-1; test: Cell viability assay; assay type: cell-based, human; details: read-out: IC50 (μM) AsPC-1
Method in brief: as §1

[8] = system: MIA PaCa2; test: Cell viability assay; assay type: cell-based, human; details: read-out: IC50 (μM) MIA PaCa2
Method in brief: as §1

[9] = system: AsPC-1 cells; test: Cell cycle analysis by flow cytometry; assay type: cell-based, human; details: 48 hours
Method in brief: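 AsPC-1 cells were trypsinized into 6-well plates and allowed to adhere for 24 h. They were then exposed for 48 h to test compound at 5 or 25 μg/ml, methanol vehicle, medium alone, or 100 nM paclitaxel as positive control. Cells were fixed in ice-cold ethanol (−20°C, 1 h) and stained with propidium iodide plus RNase A (30 min, 37°C) for flow cytometry. Run 3 times.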

[10] = system: Panc-1, AsPC-1, BxPC-3, and MIA-PaCa2; test: Cell viability assay; assay type: cell-based, human; details: read-out: IC50 in all pancreatic cell lines
Method in brief: as §1

[11] = system: genomic salmon testes DNA; test: DNA intercalation assay; assay type: binding; details: for DNA intercalation (in words): 5 and 25 μg/ml; for % DNA intercalation: 25 μg/ml, ethidium bromide displacement
Method in brief: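 Genomic salmon testes DNA (0.5 μg) was equilibrated with 1.27 μM ethidium bromide for 30 min at room temperature. Test compound (5 or 25 μg/ml), methanol vehicle, 1 μM doxorubicin (positive control) or 100 μM etoposide (negative control) was added for a further 30 min. Ethidium displacement was read as a fluorescence decrease (ex 340, em 590 nm). Mean of 3 experiments ± standard deviation.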

[12] = molecular target: topoisomerase II (Homo sapiens, UniProt P11388); test: Decatenation reaction of kinetoplast DNA; assay type: biochemical; details: for topoisomerase II inhibition (in words) / % Inhibition topoisomeraseII: 25 μg/ml; for inhibition at 25 µg/mL: read-out: % Inhibition topoisomeraseII; for % Inhibition topoisomeraseII: decatenation of kinetoplast DNA, 30 minutes
Method in brief: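 A commercial kit assay was used: 0.2 μg kinetoplast DNA plus 1 U topoisomerase II in ATP/MgCl2/DTT buffer, 20 μl reactions. Test compound was added at 5 or 25 μg/ml (methanol vehicle); 100 μM etoposide in DMSO served as positive control. Reactions ran 30 min at 37°C, were stopped with Sarkosyl loading dye, and resolved on 1% agarose with ethidium bromide. Gel densitometry was used; seven experiments, SEM, Student's t test.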

[13] = system: Vero; test: Cell viability assay; assay type: cell-based, African green monkey; details: read-out: IC50 (μM) Vero; MTT, 72 hours, n=4 ± SE; normal cell line
Method in brief: as §1

Chain of topoisomerase II (P11388 whole entry): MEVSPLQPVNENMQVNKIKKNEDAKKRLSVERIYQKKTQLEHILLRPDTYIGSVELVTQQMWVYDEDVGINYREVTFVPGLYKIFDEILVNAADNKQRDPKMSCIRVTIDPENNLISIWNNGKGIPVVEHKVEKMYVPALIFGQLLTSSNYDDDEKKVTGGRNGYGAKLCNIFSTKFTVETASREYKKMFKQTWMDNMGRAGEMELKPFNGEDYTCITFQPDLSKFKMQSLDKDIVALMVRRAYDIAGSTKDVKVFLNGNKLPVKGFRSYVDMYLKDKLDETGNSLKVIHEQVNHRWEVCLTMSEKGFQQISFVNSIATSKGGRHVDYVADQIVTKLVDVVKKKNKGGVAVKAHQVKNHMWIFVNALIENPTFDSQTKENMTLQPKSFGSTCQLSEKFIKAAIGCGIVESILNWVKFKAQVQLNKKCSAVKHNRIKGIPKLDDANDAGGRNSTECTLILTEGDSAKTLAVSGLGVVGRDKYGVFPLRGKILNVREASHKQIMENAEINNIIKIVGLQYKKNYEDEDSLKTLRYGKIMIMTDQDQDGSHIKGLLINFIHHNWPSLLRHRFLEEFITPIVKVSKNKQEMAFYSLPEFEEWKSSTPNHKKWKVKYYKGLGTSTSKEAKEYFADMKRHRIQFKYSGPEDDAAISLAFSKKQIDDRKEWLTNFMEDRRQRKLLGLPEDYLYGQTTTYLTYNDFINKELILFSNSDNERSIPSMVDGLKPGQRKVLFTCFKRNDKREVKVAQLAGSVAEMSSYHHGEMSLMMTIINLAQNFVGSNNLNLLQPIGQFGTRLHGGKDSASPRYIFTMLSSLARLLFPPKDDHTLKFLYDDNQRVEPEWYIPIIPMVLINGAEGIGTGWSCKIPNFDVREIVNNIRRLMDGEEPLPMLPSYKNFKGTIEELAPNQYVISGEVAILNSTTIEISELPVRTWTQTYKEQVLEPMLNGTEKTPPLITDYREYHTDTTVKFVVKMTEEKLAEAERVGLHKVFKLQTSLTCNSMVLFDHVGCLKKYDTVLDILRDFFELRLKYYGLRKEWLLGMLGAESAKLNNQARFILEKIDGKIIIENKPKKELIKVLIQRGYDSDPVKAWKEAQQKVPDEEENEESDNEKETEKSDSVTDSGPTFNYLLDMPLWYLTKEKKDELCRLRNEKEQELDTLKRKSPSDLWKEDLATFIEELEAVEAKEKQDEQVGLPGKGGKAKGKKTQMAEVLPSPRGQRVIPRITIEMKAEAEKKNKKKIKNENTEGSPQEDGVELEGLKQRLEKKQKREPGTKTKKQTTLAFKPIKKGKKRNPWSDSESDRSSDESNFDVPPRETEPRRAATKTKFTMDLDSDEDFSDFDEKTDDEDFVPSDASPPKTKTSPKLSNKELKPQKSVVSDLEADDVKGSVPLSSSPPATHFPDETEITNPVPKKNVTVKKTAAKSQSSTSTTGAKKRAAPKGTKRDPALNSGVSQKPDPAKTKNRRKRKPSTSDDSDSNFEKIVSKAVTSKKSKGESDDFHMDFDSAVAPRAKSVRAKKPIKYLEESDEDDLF

| SMILES | IC50 ([5]; Homo sapiens, BXPC-3, 72 h) [µM] | IC50 ([6]; Homo sapiens, PANC-1, 72 h) [µM] | IC50 ([7]; Homo sapiens, ASPC1, 72 h) [µM] | IC50 ([8]; Homo sapiens, MIA PaCa-2, 72 h) [µM] | Cell cycle arrest ([9]; 5 μg/ml, data not shown) | Cell cycle arrest ([9]; 25 μg/ml) | DNA intercalation (in words) [11] | topoisomerase II inhibition (in words) [12] | inhibition at 25 µg/mL [12] [%] | % DNA intercalation [11] | IC50 ([5]; MTT, 72 hours, n=4 ± SE) [µM] | IC50 ([6]; MTT, 72 hours, n=4 ± SE) [µM] | IC50 ([7]; MTT, 72 hours, n=4 ± SE) [µM] | % Inhibition topoisomeraseII [12] | IC50 [13] [µM] | IC50 ([8]; MTT, 72 hours, n=4 ± SE) [µM] | further results |
| --- | --- | --- | --- | --- | --- | --- | --- | --- | --- | --- | --- | --- | --- | --- | --- | --- | --- |
| Nc1ccn([C@@H]2O[C@H](CO)[C@@H](O)C2(F)F)c(=O)n1 [Gemcitabine, gemcitabine] |  |  |  |  |  |  |  |  |  |  |  |  |  |  |  |  | IC50 [1]: > 250 µM; IC50 [2]: 14.5 µM; IC50 [3]: > 250 µM; IC50 [4]: 7.2 µM |
| O=c1[nH]cc(F)c(=O)[nH]1 [5-Fluorouracil, 5-fluorouracil, reference compound] | 5.56 ± 1.64 | 5.73 ± 0.682 | > 38.4 | 8.31 ± 0.357 |  |  |  |  |  |  |  |  |  |  |  |  |  |
| N=C1C(Cl)=C(N)C(=O)c2[nH]cc(C(O)CO)c21 (centres unmarked) [Secobatzelline A] | 4.09 ± 0.146 | 10.4 ± 1.16 | 3.62 ± 0.801 | 5.63 ± 0.739 | S-phase cell cycle arrest | S phase | significant intercalation into DNA | significantly inhibited topoisomerase II activity | 61 |  |  |  |  |  |  |  | IC50 ([10]; Homo sapiens, 72 h): < 10 µM |
| Cn1cc2c3c1C(=O)C(N)=C(Cl)C3=NCC2 [Isobatzelline C] | 1.31 ± 0.185 | 9.98 ± 0.384 | 1.72 ± 0.168 | 2.34 ± 0.0977 | S-phase cell cycle arrest | S phase |  |  | 27 | 56 ^** % |  |  |  |  |  |  | IC50 ([10]; Homo sapiens, 72 h): < 10 µM |
| CSC1=Nc2c(O)c(O)c(Cl)c3c2=C1CCN=3 [Batzelline B] |  |  |  |  | did not have an effect | S phase |  | significantly inhibited topoisomerase II activity |  | 21% | > 18.6 | > 18.6 | > 18.6 | 63 ^* % | > 18.6 | > 18.6 |  |
| Cn1cc2ccnc3c2c1C(=O)C(N)=C3Cl [Isobatzelline E] |  |  |  |  | did not have an effect |  | significant intercalation into DNA | significantly inhibited topoisomerase II activity |  |  | > 21.5 | > 21.5 | > 21.5 | 95 ^* % | > 21.5 | > 21.5 |  |
| CSc1c2ccnc3c2c(n1C)C(=O)C(N)=C3Cl [Isobatzelline D] |  |  |  |  | S-phase cell cycle arrest | S phase |  |  |  | 47 ^** % | 1.48 ± 0.18 | 5.72 ± 0.253 | 1.48 ± 0.187 | 26% | 15.7 ± 1.17 | 2.67 ± 0.295 | IC50 ([10]; MTT, 72 hours): < 10 µM |
| CSc1c2c3c(n1C)C(=O)C(N)=C(Cl)C3=NCC2 [Isobatzelline A] |  |  |  |  | S-phase cell cycle arrest | S phase | significant intercalation into DNA | significantly inhibited topoisomerase II activity |  | 54 ^** % | 2.39 ± 0.218 | 9.37 ± 0.536 | 1.74 ± 0.415 | 36 ^* % | > 17.7 | 4.34 ± 0.22 | IC50 ([10]; MTT, 72 hours): < 10 µM |
| NC1=C(Cl)C(=O)c2c(C(O)CO)c[nH]c2C1=O (centres unmarked) [Secobatzelline B] | > 19.5 | 17.4 ± 0.281 | > 19.5 | > 19.5 | did not have an effect | S phase | no DNA intercalation | no DNA intercalation or topoisomerase II inhibition | 13 |  |  |  |  |  |  |  |  |
| CSc1c2c3c(n1C)C(=O)C(=O)C(Cl)=C3NCC2 [Batzelline A] | > 17.7 | > 17.7 | > 17.7 | > 17.7 | S-phase cell cycle arrest | S phase | no DNA intercalation |  | 58 | 18% |  |  |  |  |  |  |  |
